{"source": "ChEMBL document CHEMBL4007422", "about": "(J Med Chem, 2017)", "key": {"Homo sapiens": {"system": "Homo sapiens", "experiment": "Toxicity in healthy elderly male human subjects administered as multiple ascending dose for 14 days", "conditions": "336 h"}, "Salmonella typhimurium": {"system": "Salmonella typhimurium", "experiment": "Mutagenicity in Salmonella typhimurium TA1535 in absence of metabolic activation", "type": "toxicity", "conditions": "salmonella enterica subsp. enterica serovar typhimurium"}, "[1]": {"target": "T1, 5-hydroxytryptamine receptor 2C (Homo sapiens) (UniProt P28335)", "T1 sequence (whole entry)": "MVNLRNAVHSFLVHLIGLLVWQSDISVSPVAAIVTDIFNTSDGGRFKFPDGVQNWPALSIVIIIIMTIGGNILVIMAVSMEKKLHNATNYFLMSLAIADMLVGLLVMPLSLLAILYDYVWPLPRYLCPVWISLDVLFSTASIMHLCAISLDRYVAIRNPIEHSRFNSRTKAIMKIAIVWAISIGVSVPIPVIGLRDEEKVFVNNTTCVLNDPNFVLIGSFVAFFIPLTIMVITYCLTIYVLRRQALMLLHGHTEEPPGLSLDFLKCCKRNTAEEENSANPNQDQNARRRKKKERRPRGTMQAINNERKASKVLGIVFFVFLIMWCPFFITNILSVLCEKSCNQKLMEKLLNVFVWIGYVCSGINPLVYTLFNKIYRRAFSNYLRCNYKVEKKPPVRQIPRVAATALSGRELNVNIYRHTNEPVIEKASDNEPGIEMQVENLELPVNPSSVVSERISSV", "experiment": "Displacement of [3H]-Mesulergine from recombinant human 5-HT2C receptor expressed in HEK293 cell membranes after 180 mins by microbeta scintillation counting analysis"}, "[2]": {"experiment": "Oral bioavailability in Wistar rat at 10 mg/kg by LC-MS/MS analysis", "type": "ADME, organism-based", "conditions": "Wistar, in vivo"}, "[3]": {"experiment": "Oral bioavailability in Beagle dog at 10 mg/kg", "type": "ADME, organism-based, Canis lupus familiaris", "conditions": "in vivo"}, "[4]": {"target": "Alpha-2A adrenergic receptor (Homo sapiens) (UniProt P08913)", "sequence (P08913 whole entry)": "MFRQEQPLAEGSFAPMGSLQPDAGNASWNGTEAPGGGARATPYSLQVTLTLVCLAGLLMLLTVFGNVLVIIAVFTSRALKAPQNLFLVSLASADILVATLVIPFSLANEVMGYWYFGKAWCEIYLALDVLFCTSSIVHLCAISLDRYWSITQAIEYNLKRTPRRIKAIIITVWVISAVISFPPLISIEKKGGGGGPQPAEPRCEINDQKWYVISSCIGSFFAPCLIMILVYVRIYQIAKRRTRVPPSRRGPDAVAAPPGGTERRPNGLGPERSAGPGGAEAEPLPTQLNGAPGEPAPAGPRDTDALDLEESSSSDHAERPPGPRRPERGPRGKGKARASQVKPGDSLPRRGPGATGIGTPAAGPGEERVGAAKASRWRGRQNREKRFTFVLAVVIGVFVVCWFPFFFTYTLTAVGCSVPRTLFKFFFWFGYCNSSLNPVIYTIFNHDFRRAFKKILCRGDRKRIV", "conditions": "1 uM"}, "[5]": {"target": "Voltage-gated inwardly rectifying potassium channel KCNH2 (Homo sapiens, UniProt Q12809)", "sequence (Q12809 whole entry)": "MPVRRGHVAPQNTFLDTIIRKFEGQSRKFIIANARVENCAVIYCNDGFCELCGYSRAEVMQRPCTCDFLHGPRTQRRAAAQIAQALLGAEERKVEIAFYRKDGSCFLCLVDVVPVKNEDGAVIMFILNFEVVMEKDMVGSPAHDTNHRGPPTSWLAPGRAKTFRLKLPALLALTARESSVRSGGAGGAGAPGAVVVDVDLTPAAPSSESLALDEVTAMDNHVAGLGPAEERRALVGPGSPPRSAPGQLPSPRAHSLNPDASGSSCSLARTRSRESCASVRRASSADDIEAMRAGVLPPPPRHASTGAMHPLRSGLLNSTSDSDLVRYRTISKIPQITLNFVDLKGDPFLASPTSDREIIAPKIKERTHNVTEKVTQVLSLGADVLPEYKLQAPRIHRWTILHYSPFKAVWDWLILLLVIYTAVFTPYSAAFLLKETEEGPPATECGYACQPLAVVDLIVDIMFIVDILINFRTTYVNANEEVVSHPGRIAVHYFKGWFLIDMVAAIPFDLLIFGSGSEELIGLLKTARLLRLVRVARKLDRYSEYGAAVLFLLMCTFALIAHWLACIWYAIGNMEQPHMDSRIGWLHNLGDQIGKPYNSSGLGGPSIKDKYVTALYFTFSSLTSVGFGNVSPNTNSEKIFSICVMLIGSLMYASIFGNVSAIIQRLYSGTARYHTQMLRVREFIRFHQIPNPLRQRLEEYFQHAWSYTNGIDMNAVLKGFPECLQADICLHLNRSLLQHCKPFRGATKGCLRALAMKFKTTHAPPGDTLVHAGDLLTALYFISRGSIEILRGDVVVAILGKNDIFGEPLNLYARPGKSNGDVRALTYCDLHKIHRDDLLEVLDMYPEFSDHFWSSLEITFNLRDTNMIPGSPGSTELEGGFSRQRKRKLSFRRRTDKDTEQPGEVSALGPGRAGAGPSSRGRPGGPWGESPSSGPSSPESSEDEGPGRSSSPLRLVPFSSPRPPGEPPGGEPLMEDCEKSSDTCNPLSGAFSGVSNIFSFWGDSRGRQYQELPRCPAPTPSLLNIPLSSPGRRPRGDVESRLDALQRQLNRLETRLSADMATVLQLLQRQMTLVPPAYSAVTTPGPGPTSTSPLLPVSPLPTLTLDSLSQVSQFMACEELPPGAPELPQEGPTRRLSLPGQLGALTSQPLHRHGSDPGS", "experiment": "Inhibition of astemizole binding to human ERG", "summary_of_the_method": "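hERG channel binding assessed as displacement in an astemizole binding assay.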"}, "Cytochrome P450 2B6": {"target": "Cytochrome P450 2B6 (Homo sapiens, UniProt P20813)", "sequence (P20813 whole entry)": "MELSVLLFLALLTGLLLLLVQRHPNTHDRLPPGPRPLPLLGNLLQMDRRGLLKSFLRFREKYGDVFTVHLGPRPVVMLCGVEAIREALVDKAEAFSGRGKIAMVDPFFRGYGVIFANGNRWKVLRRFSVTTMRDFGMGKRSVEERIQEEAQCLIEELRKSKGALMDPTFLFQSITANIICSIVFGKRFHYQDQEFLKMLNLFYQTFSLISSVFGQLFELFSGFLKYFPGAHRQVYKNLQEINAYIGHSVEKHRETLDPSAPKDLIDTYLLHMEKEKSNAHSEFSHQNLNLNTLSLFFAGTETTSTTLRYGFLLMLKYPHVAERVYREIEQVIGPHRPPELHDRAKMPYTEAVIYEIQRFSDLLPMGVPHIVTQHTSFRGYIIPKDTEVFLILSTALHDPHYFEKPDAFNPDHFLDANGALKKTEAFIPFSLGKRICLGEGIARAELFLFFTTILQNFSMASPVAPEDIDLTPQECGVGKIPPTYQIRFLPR", "experiment": "Induction of CYP2B6 activity in human hepatocytes at 0.01 to 1 uM preincubated for 3 days followed by substrate addition measured after 30 mins", "type": "ADME, cell-based", "conditions": "0.5 h", "summary_of_the_method": "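Plateable human hepatocytes exposed to 0.01, 0.1 and 1.0 μM. CYP1A2, CYP2B6 and CYP3A4 induction read as both mRNA expression and enzyme activity.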"}}, "note": "Activity calls are given as the source filed them. The rule behind the calls is not given here.", "data": [{"compound": "COc1ccc2c(c1)c(CN1CCN(C)CC1)cn2S(=O)(=O)c1ccccc1Br.CS(=O)(=O)O.O", "values": [{"measurement": "Activity", "setting": "Homo sapiens", "value": "Non-Toxic"}, {"measurement": "Activity", "setting": "Salmonella typhimurium", "value": "Non-Toxic"}, {"measurement": "Activity", "setting": "[1]", "value": "inactive"}, {"measurement": "bioavailability", "setting": "[2]", "value": 24.9, "unit": "%"}, {"measurement": "bioavailability", "setting": "[3]", "value": 35, "unit": "%"}, {"measurement": "inhibition", "setting": "[4]", "value": "> 50", "unit": "%"}, {"measurement": "inhibition (INH)", "setting": "[5]", "value": "Not Active"}, {"measurement": "Activity", "setting": "Cytochrome P450 2B6", "value": "Not Active"}]}]}
